Assay results: ChEMBL document CHEMBL1156778, “Synthesis and structure-activity studies of biphenyl analogues of the tuberculosis drug (6S)-2-nitro-6-{[4-(trifluoromethoxy)benzyl]oxy}-6,7-dihydro-5H-imidazo[2,1-b][1,3]oxazine (PA-824)” (J Med Chem, 2010)
Converted amounts (≈) assume the structure as drawn.

How the values were obtained:
Vero = assay: Cytotoxicity against african green monkey Vero cells after 72 hrs by MTS assay; type: cell-based; settings: Chlorocebus sabaeus
In short: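 VERO cells (CCL-81), 72 h exposure, tetrazolium dye read-out.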

[1] = test system: Mycobacterium tuberculosis; assay: Antitubercular activity against Mycobacterium tuberculosis H37Rv in aerobic condition after 7 days by microplate alamar blue assay; type: functional; settings: 168 h
In short: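 M. tuberculosis H37Rv, replicating culture; 8-day microplate assay with Alamar blue added on day 7 to read growth. […] Mean of at least two independent determinations ± SD.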

[2] = test system: Mycobacterium tuberculosis; assay: Antitubercular activity against Mycobacterium tuberculosis H37Rv in anaerobic condition after 7 days by low oxygen recovery assay; type: functional; settings: 168 h
[3] = Metabolic stability in pooled human liver microsomes assessed as compound remaining after 1 hr by LC-MS-MS; type: ADME, Microsome; settings: read-out: Stability
In short: (§1)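 Test compound at 1 μM with pooled CD-1 mouse or human liver microsomes (0.5 mg/mL protein) and NADPH-regenerating system (3.3 mM MgCl2, 3.3 mM G6P, 0.4 U/mL G6PD, 1.3 mM NADP+) in 75 mM phosphate, pH 7.4, 0.5% DMSO, 37 °C. Stopped at 0 and 60 min with MeCN containing metoprolol internal standard. LC-MS/MS (ESI, SRM), duplicates. % remaining = 100 × mean peak-area ratio at 60 min / at 0 min.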

[4] = test system: Mycobacterium tuberculosis; assay: Antitubercular activity against Mycobacterium tuberculosis H37Rv infected in BALB/c mouse measured per mouse at 100 mg/kg, po daily for 5 days a week for 3 weeks; type: functional
[5] = test system: Mycobacterium tuberculosis; assay: Antitubercular activity against Mycobacterium tuberculosis H37Rv infected in BALB/c mouse assessed as ratio of lung CFU for compound to lung CFU for PA-824 at 100 mg/kg, po daily for 5 days a week for 3 weeks; type: functional
[6] = Metabolic stability in pooled CD1 mouse liver microsomes assessed as compound remaining after 1 hr by LC-MS-MS; type: ADME, Microsome; settings: read-out: Stability; in short: as §1

Structure (SMILES)	IC50 (Vero) [µM]	MIC [1] [µM]	MIC [2] [µM]	remaining at 1 h [3] [%]	CFU [4]	fold change (FC) [5]	remaining at 1 h [6] [%]
O=[N+]([O-])c1cn2c(n1)OC[C@@H](OCc1cccc(-c3cccc(OC(F)(F)F)c3)c1)C2	> 125	0.4 (≈ 0.174 µg/mL)	3.5 (≈ 1.52 µg/mL)	–	–	–	–
O=[N+]([O-])c1cn2c(n1)OC[C@@H](OCc1cccc(-c3cccc(OCCCO)c3)c1)C2	> 125	0.58 (≈ 0.247 µg/mL)	2.5 (≈ 1.06 µg/mL)	–	–	–	–
O=[N+]([O-])c1cn2c(n1)OC[C@@H](OCc1ccccc1-c1ccc3ccccc3c1)C2	> 125	1.6 (≈ 0.642 µg/mL)	3.1 (≈ 1.24 µg/mL)	–	–	–	–
O=[N+]([O-])c1cn2c(n1)OC[C@@H](OCc1cccc(-c3cccc(C(F)(F)F)c3)c1)C2	> 125	0.34 (≈ 0.143 µg/mL)	2.9 (≈ 1.22 µg/mL)	–	–	–	–
CSc1cccc(-c2cccc(CO[C@@H]3COc4nc([N+](=O)[O-])cn4C3)c2)c1	> 125	0.07 (≈ 0.0278 µg/mL)	1.4 (≈ 0.556 µg/mL)	–	–	–	–
Cc1cccc(C)c1-c1ccc(CO[C@@H]2COc3nc([N+](=O)[O-])cn3C2)cc1	> 125	0.39 (≈ 0.148 µg/mL)	0.93 (≈ 0.353 µg/mL)	–	–	–	–
O=[N+]([O-])c1cn2c(n1)OC[C@@H](OCc1ccc(-c3ccc(CO)cc3)cc1)C2	> 125	0.54 (≈ 0.206 µg/mL)	3.7 (≈ 1.41 µg/mL)	–	–	–	–
O=[N+]([O-])c1cn2c(n1)OC[C@@H](OCc1cccc(-c3ccc(OCCCO)cc3)c1)C2	> 125	0.36 (≈ 0.153 µg/mL)	1.5 (≈ 0.638 µg/mL)	–	–	–	–
NC(=O)c1cccc(-c2ccc(CO[C@@H]3COc4nc([N+](=O)[O-])cn4C3)cc2)c1	> 125	2.8 (≈ 1.1 µg/mL)	6.7 (≈ 2.64 µg/mL)	–	–	–	–
CSc1cccc(-c2ccccc2CO[C@@H]2COc3nc([N+](=O)[O-])cn3C2)c1	> 125	0.81 (≈ 0.322 µg/mL)	3.2 (≈ 1.27 µg/mL)	–	–	–	–
CS(=O)(=O)c1ccc(-c2ccc(CO[C@@H]3COc4nc([N+](=O)[O-])cn4C3)cc2)cc1	> 125	0.67 (≈ 0.288 µg/mL)	14 (≈ 6.01 µg/mL)	–	–	–	–
Nc1ccc(-c2ccc(CO[C@@H]3COc4nc([N+](=O)[O-])cn4C3)cc2)cc1	> 125	0.49 (≈ 0.18 µg/mL)	1.9 (≈ 0.696 µg/mL)	–	–	–	–
O=[N+]([O-])c1cn2c(n1)OC[C@@H](OCc1ccccc1-c1cccc(OC(F)(F)F)c1)C2	> 125	1.9 (≈ 0.827 µg/mL)	6.3 (≈ 2.74 µg/mL)	–	–	–	–
N#Cc1ccc(-c2ccccc2CO[C@@H]2COc3nc([N+](=O)[O-])cn3C2)cc1	> 125	8.4 (≈ 3.16 µg/mL)	19 (≈ 7.15 µg/mL)	–	–	–	–
O=[N+]([O-])c1cn2c(n1)OC[C@@H](OCc1ccccc1-c1ccccc1OC(F)(F)F)C2	> 125	1.2 (≈ 0.522 µg/mL)	6.2 (≈ 2.7 µg/mL)	–	–	–	–
O=[N+]([O-])c1cn2c(n1)OC[C@@H](OCc1ccc(-c3ccc(OCCCO)cc3)cc1)C2	> 125	0.6 (≈ 0.255 µg/mL)	2.2 (≈ 0.936 µg/mL)	–	–	–	–
O=[N+]([O-])c1cn2c(n1)OC[C@@H](OCc1ccccc1-c1ccc(F)cc1)C2	> 125	1.2 (≈ 0.443 µg/mL)	3.4 (≈ 1.26 µg/mL)	–	–	–	–
COc1cccc(OC)c1-c1ccc(CO[C@@H]2COc3nc([N+](=O)[O-])cn3C2)cc1	> 125	0.31 (≈ 0.128 µg/mL)	1 (≈ 0.411 µg/mL)	–	–	–	–
O=[N+]([O-])c1cn2c(n1)OC[C@@H](OCc1cccc(-c3ccc(O)cc3)c1)C2	> 125	0.54 (≈ 0.198 µg/mL)	5.8 (≈ 2.13 µg/mL)	–	–	–	–
COc1cc(OC)cc(-c2ccc(CO[C@@H]3COc4nc([N+](=O)[O-])cn4C3)cc2)c1	> 125	0.28 (≈ 0.115 µg/mL)	0.79 (≈ 0.325 µg/mL)	–	–	–	–
CC(=O)c1ccc(-c2ccccc2CO[C@@H]2COc3nc([N+](=O)[O-])cn3C2)cc1	> 125	17 (≈ 6.69 µg/mL)	36 (≈ 14.2 µg/mL)	–	–	–	–
O=[N+]([O-])c1cn2c(n1)OC[C@@H](OCc1cccc(-c3ccccc3OC(F)(F)F)c1)C2	> 125	0.46 (≈ 0.2 µg/mL)	3.3 (≈ 1.44 µg/mL)	–	–	–	–
O=[N+]([O-])c1cn2c(n1)OC[C@@H](OCc1cccc(-c3cccc(O)c3)c1)C2	> 125	0.3 (≈ 0.11 µg/mL)	3.7 (≈ 1.36 µg/mL)	–	–	–	–
CCOc1ccccc1-c1ccc(CO[C@@H]2COc3nc([N+](=O)[O-])cn3C2)cc1	> 125	0.03 (≈ 0.0119 µg/mL)	0.82 (≈ 0.324 µg/mL)	50	540000	0.15	0.2
CN(C)CCOc1cccc(-c2ccc(CO[C@@H]3COc4nc([N+](=O)[O-])cn4C3)cc2)c1	> 125	1.5 (≈ 0.658 µg/mL)	18 (≈ 7.89 µg/mL)	–	–	–	–
Cc1cc(-c2ccc(CO[C@@H]3COc4nc([N+](=O)[O-])cn4C3)cc2)cc(C)c1O	> 125	0.3 (≈ 0.119 µg/mL)	1.5 (≈ 0.593 µg/mL)	–	–	–	–
